Source: PubChem BioAssay (several laboratories)
FXIIa inh 1536 – factor XIIa (human) inhibition; purified FXIIa, Boc-QGR-AMC fluorogenic substrate, 2 h; inhibition, % at 5 µM; 220,000 compounds, 0.3% hits; AID 800; in the data active = inhibition above about 40%
FXIa inh – inhibitors of human coagulation factor XIa; P03951; purified FXIa, Boc-Glu-Ala-Arg-AMC fluorogenic substrate; inhibition, % at 5 µM; 220,000 compounds, 0.14% hits;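 active = inhibition of at least 40%; inactive = inhibition below 40%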;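 note: fluorescence of freed AMC excited at 355 nm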
Target sequence (P03951 19-387 limits assumed): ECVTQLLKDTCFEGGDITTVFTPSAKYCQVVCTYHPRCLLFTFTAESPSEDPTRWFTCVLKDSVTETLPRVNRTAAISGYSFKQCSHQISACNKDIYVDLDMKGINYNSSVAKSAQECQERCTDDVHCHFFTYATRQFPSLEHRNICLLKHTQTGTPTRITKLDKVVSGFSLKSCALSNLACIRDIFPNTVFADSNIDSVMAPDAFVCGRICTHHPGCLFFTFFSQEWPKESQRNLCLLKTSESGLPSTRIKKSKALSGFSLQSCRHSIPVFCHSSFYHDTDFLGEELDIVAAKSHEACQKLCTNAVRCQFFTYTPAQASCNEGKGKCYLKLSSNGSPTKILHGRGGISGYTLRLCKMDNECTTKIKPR
Target sequence (P03951 388-625 limits assumed): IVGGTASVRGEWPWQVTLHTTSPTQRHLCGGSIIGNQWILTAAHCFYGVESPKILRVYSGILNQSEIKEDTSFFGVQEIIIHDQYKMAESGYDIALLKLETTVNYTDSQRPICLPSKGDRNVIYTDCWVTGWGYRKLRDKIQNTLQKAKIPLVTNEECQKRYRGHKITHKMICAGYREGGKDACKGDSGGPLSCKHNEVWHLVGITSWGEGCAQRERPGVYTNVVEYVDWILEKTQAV
KLK5 inh – blocks human kallikrein 5 protease activity; Q9Y337; recombinant hK5, fluorogenic AMC substrate cleavage; inhibition, % at 5 µM; 210,000 compounds, 0.59% hits; AID 873;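 active = inhibition of 40% or more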
Calpain2 inh – calpain II (pig) inhibition; 220,000 compounds, 0.37% hits; purified calpain II, fluorogenic peptide substrate, 30 min; AID 1236; inhibition, % at 16 µM;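 active = inhibition above about 50%, limit read from the data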
Thrombin inh – thrombin (human) inhibition | 220,000 compounds, 0.26% hits | P00734 | AID 1046 | inhibition, % at 5 µM | alpha-thrombin, Boc-VPR-AMC fluorogenic substrate cleavage;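 active = inhibition at or above 40%; inactive = inhibition below 40%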
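Test system: human alpha-thrombin; medium: pH 7.5 Tris-saline with Tween 20; times: reaction at room temperature; signal: AMC fluorescence at 355 nm excitation and 460 nm emission; also added: Boc-VPR-AMC substrate, 15 µM final; dosing: one concentration per compound, 5 µM, with 0.2% DMSO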
A number is an active result; 0 = inactive; - = no result given. Sampled rows, rich in hits. Any-hit rate of the full collection: about 1.4%.

SMILES	FXIIa inh 1536	FXIa inh	KLK5 inh	Calpain2 inh	Thrombin inh
COc1ccc(S(=O)(=O)Nc2ccc(CC#N)cc2)cc1	0	0	43.3	0	0
COc1ccc(C2=NCCn3cccc32)c(OC)c1	0	0	41	0	0
COc1ccc(C(=O)NC(CC(=O)O)c2cc([N+](=O)[O-])ccc2Cl)c(SC)c1 (stereo unspecified)	0	0	0	0	0
CCOn1c(=O)c(=O)n(OC)c2ccccc21	0	0	0	0	0
COc1cc(C(=O)NCCC(=O)NC2CCCCCCC2)cc(OC)c1OC	0	0	0	0	0
S=C(Nc1ccccc1Cl)N(CCCN1CCOCC1)Cc1ccccn1	0	0	0	0	0
Cc1ccc(NC(=O)c2ccccc2OCC(=O)Nc2cccc(Cl)c2C)nc1	0	0	0	0	0
O=C(NC1CCCCC1)C1CCN(c2nnnn2-c2ccccc2)CC1	0	0	0	0	81.8
CC(=O)Nc1ccc(S(=O)(=O)NCc2cn3c(C)csc3n2)cc1	0	0	0	0	0
Cc1cc(N/N=C/c2ccccc2Br)nc2ccccc12	0	0	42	0	0
O=C1OCc2cc(NC(=O)C3CCCCC3)ccc21	0	0	0	52	0
COC(c1ccccc1)c1nnc(CCC(=O)N(C)Cc2cccc(-n3cccn3)c2)o1 (stereo unspecified)	-	0	-	0	40
CC(=O)/C(N=Nc1ccc(-n2ccc(C(F)(F)F)n2)cc1)=C(\C)O	0	0	0	93	0
Fc1ccccc1NC(=S)NN(Cc1ccccc1)c1ccccc1	0	0	0	0	0
CCCc1ccc(Oc2cn[nH]c2-c2ccc(O)c(C)c2O)cc1	0	0	0	53	0
Cc1c(C(=O)NCCCN2CCOCC2)sc2nc(-c3ccc(F)cc3)cn12	0	0	0	0	0
CC(C)c1ccc(NC(=S)Nc2ccc3cn[nH]c3c2)cc1	0	0	0	0	41.8
O=C1CC(Nc2ccccc2)C(=O)N1c1ccc(N2CCOCC2)cc1 (stereo unspecified)	0	0	45	0	0
O=C(Nc1ccc(N2CCCCC2)c(Cl)c1)c1ccc(N2CCOCC2)c([N+](=O)[O-])c1	0	0	45.5	0	0
COc1ccccc1NC(=O)COC(=O)/C=C/c1ccc2c(c1)OCO2	0	0	0	0	0
Cc1cc(C(=O)O)ccc1-c1ccc(/C=C2\NC(=O)N(Cc3ccc(F)cc3)C2=O)o1	0	0	0	0	0
COc1ccccc1CNC(=O)/C=C/c1ccc(Br)o1	0	0	0	0	0
CC(C)Oc1ccc(/C=C/C(=O)NCC2COc3ccccc3O2)cc1 (stereo unspecified)	0	0	0	0	0
Cc1ccc(C)n1-c1ccc(-c2nnco2)cc1	0	0	0	0	40.1
O=S(=O)(c1ccccc1)N1CCN(c2nnnn2-c2ccccc2)CC1	0	0	63.1	0	0
SMILES	FXIIa inh 1536	FXIa inh	KLK5 inh	Calpain2 inh	Thrombin inh
O=C1CC2C(=O)NCCN2C(=NC(=O)c2ccc(Cl)cc2)N1 (stereo unspecified)	0	0	0	92	0
C=CCNC(=O)/C(C#N)=C\c1cc(Cl)c(O)c(OCC)c1	0	0	52	0	48
NS(=O)(=O)c1ccc(NC(=O)Nc2ccc(Cl)cc2)cc1	0	0	44	0	0
CC(C)CC(c1nnnn1C1CCCC1)N1CCC(C(N)=O)CC1 (stereo unspecified)	0	0	0	51	-
COc1ccc(OCC(=O)Nc2ccncc2)cc1	0	0	0	0	0
CCCCCCCNC1=CC(=O)CC(c2ccccc2)C1 (stereo unspecified)	0	0	0	73.6	0
COc1cc2c(cc1OC)CN(S(C)(=O)=O)CC2	0	0	0	0	0
CC1=C(C(=O)OCC(C)C)[C@]23C(=O)c4ccccc4[C@@]2(O1)OC(N)=C3C#N	0	0	0	0	0
Cc1nn(C)c(Cl)c1C(N)=O	0	0	0	0	0
CCCN(CCC)C(=O)Cn1ccc(=N)c2ccccc21	0	0	45.7	0	0
COc1ccc(N2CCN(C(c3cccs3)C(C)NS(C)(=O)=O)CC2)cc1 (stereo unspecified)	0	0	0	51	0
Cc1ccc(CNC(=O)c2ccc3c(=O)n(CC4CCCO4)c(=S)[nH]c3c2)cc1 (stereo unspecified)	0	0	0	81	0
COc1ccc(NS(=O)(=O)c2ccc(OCC(=O)N3CCOCC3)cc2)cc1	0	0	0	0	0
